Reference: ChEMBL document CHEMBL1122989, “Quantitative structure-activity relationships in cytokinin agonistic and antagonistic pyrido[2,3-d]pyrimidine derivatives: insights into receptor topology” (J Med Chem, 1985)

Legend:
[1] = Anticytokinin activity was evaluated by 50% of the callus growth on the medium with kinetin but without anti-cytokinin; type: functional, Nicotiana tabacum; conditions: read-out: I50
Outline: (§1)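 Test compounds at several concentrations in basal medium containing kinetin; medium adjusted to pH 5.6 with 1 N NaOH and autoclaved at 1.0 kg/cm2 for 15 min. Callus growth was the read-out. I50 (µM) is the concentration giving 50% of the callus growth seen on kinetin medium without anticytokinin.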

Nicotiana tabacum = experiment: Effective concentration required for cytokinin activity for producing maximum response of callus yield; type: functional
Outline: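 Callus growth assay run without kinetin, with test compounds at several concentrations in basal medium. Medium adjusted to pH 5.6 with 1 N NaOH and autoclaved at 1.0 kg/cm2 for 15 min. Callus yield was the read-out.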

[2] = Anticytokinin activity was evaluated by 50% of the callus growth on the medium with kinetin but without anti-cytokinin; Insoluble; type: functional, Nicotiana tabacum; outline: as §1

Structure (SMILES) | IC50 [1] | E50 (Nicotiana tabacum) | also measured
CSc1nc(NC2CC2)c2cccnc2n1 | 4.9 µM |  | 
CCCNc1nc(SC)nc2ncccc12 | 0.27 µM |  | 
CSc1nc(Nc2ccc(Cl)cc2)c2cccnc2n1 | 8.51 µM |  | 
CSc1nc(Nc2cc(C)ccc2C)c2cccnc2n1 |  | 0.96 µM | 
CSc1nc(NC2CCCC2)c2cccnc2n1 | 0.49 µM |  | 
CSc1nc(NC2CCCCC2)c2cccnc2n1 | 5.65 µM |  | 
COc1ccc(Nc2nc(SC)nc3ncccc23)cc1 | 9.42 µM |  | 
CCC(C)Nc1nc(SC)nc2ncccc12 (stereo unspecified) | 0.86 µM |  | 
C=CCNc1nc(SC)nc2ncccc12 | 0.4 µM |  | 
CSc1nc(Nc2cccc([N+](=O)[O-])c2)c2cccnc2n1 | 3.55 µM |  | 
CSc1nc(Nc2cccc(C(C)=O)c2)c2cccnc2n1 | 13.2 µM |  | 
CSc1nc(Nc2ccc([N+](=O)[O-])cc2)c2cccnc2n1 |  |  | I50 [2]: Insoluble
CCCCNc1nc(SC)nc2ncccc12 | 0.27 µM |  | 
CCCCCCCNc1nc(SC)nc2ncccc12 | 4.07 µM |  | 
CCCCC(CC)CNc1nc(SC)nc2ncccc12 (stereo unspecified) | 15.8 µM |  | 
CNc1nc(SC)nc2ncccc12 | 2.92 µM |  | 
CCc1ccc(Nc2nc(SC)nc3ncccc23)cc1 | 7.15 µM |  | 
CSc1nc(Nc2ccccc2)c2cccnc2n1 | 15.8 µM |  | 
CCCCCCNc1nc(SC)nc2ncccc12 | 3.33 µM |  | 
CSc1nc(Nc2cccc(O)c2)c2cccnc2n1 |  | 5.44 µM | 
CCOc1ccc(Nc2nc(SC)nc3ncccc23)cc1 | 5.42 µM |  | 
CSc1nc(Nc2ccccc2C)c2cccnc2n1 |  | 3.59 µM | 
CCC(CC)Nc1nc(SC)nc2ncccc12 | 2.72 µM |  | 

Structure (SMILES) | IC50 [1] | E50 (Nicotiana tabacum) | also measured
CSc1nc(Nc2ccc(C(C)=O)cc2)c2cccnc2n1 | 8.96 µM |  | 
COCCNc1nc(SC)nc2ncccc12 | 2.53 µM |  | 
CSc1nc(Nc2cccc(I)c2)c2cccnc2n1 |  | 5.2 µM | 
CSc1nc(Nc2ccc(C)c(C)c2)c2cccnc2n1 |  | 0.92 µM | 
CSc1nc(Nc2cccc(C(=O)O)c2)c2cccnc2n1 | 9.2 µM |  | 
CSc1nc(Nc2ccc(C#N)cc2)c2cccnc2n1 | 7.56 µM |  | 
CSc1nc(Nc2cccc(C#N)c2)c2cccnc2n1 |  | 2.15 µM | 
CSc1nc(NCc2ccccc2)c2cccnc2n1 | 25.2 µM |  | 
CSc1nc(Nc2cccc(Br)c2)c2cccnc2n1 |  | 2.38 µM | 
CSc1nc(Nc2ccc(Cl)cc2Cl)c2cccnc2n1 |  | 0.95 µM | 
CSc1nc(Nc2cc(C)cc(C)c2)c2cccnc2n1 |  | 2.82 µM | 
CCOCCNc1nc(SC)nc2ncccc12 | 7.59 µM |  | 
CSc1nc(Nc2ccc(F)cc2)c2cccnc2n1 | 2.62 µM |  | 
CCCCCNc1nc(SC)nc2ncccc12 | 0.65 µM |  | 
CSc1nc(Nc2cc(Cl)cc(Cl)c2)c2cccnc2n1 |  | 0.84 µM | 
CSc1nc(Nc2cccc(C)c2)c2cccnc2n1 |  | 1.58 µM | 
CCc1cccc(Nc2nc(SC)nc3ncccc23)c1 |  | 1.91 µM | 
CSc1nc(Nc2cccc(F)c2)c2cccnc2n1 |  | 3.39 µM | 
CSc1nc(Nc2ccc(C(=O)O)cc2)c2cccnc2n1 |  | 12.5 µM | 
CSc1nc(Nc2ccc(Br)cc2)c2cccnc2n1 | 5.75 µM |  | 
CSc1nc(NC2CCC2)c2cccnc2n1 | 0.72 µM |  | 
CSc1nc(Nc2ccc(I)cc2)c2cccnc2n1 |  | 2.21 µM | 
CSc1nc(NCC(C)C)c2cccnc2n1 | 0.54 µM |  | 
